In general, IC50 refers to the concentration that gives 50% inhibition. By ED50 is commonly meant the dose at which the effect has come halfway, by size or by number of responders. For orientation: inhibition in vivo means the relative decrease from the control value, in per cent. A lower inhibition in vivo goes with a response near the control. One may read the Inhibition as how much of the control response was suppressed. A low value points to little suppression. As a reminder, the half-life is the time needed for the level to fall by half in the phase considered. The Cmax is the maximum level reached in the sampled fluid or tissue. For orientation: bioavailability means the share of a dose that reaches the circulation, judged against a reference dose that is usually intravenous.

This is an account of results in ChEMBL document CHEMBL1130137, “Substituted (pyridylmethoxy)naphthalenes as potent and orally active 5-lipoxygenase inhibitors; synthesis, biological profile, and pharmacokinetics of L-739,010” (J Med Chem, 1997).

The target in data set [1] is T1, Polyunsaturated fatty acid 5-lipoxygenase (Homo sapiens, UniProt P09917).
T1 sequence (P09917 whole entry): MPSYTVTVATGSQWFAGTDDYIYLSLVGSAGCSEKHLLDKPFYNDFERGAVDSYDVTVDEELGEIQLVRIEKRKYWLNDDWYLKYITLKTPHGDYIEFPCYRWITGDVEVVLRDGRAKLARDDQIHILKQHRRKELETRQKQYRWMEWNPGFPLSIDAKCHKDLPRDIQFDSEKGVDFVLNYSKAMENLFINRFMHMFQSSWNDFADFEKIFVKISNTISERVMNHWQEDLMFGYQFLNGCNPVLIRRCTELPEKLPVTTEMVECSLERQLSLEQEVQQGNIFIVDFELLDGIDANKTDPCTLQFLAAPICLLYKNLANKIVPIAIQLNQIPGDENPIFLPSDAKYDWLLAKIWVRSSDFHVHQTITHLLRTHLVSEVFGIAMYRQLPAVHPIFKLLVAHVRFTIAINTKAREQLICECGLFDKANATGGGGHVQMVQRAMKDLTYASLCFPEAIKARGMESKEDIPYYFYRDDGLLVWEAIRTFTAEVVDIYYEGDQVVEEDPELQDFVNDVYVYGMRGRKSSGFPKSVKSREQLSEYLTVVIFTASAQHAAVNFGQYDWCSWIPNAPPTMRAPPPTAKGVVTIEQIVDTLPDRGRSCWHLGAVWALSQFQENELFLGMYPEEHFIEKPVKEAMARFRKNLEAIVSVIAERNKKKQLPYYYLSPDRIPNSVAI
Put plainly: Compound was evaluated for the potency to inhibit oxidation of arachidonic acid by human recombinant 5-Lipoxygenase using a spectrophotometric assay. Type of data set: functional. Summed up: (§1)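 Soluble extracts of Sf9 insect cells overexpressing human 5-LO; arachidonic acid oxidation followed spectrophotometrically as 5-H(P)ETE production; IC50 values.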

The species named for data set [2] is Homo sapiens. Put plainly: Compound was evaluated for production of leukotriene B4 in human whole blood (HWB) activated with ionophore A-23187. It is filed as functional. Summed up: (§2)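 LTB4 generation triggered by Ca2+ ionophore A23187 in human peripheral blood polymorphonuclear leukocytes or in human whole blood; inhibitor potency expressed as IC50 (nM).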

The species named for data set [3] is Homo sapiens. Put plainly: Compound was evaluated for production of leukotriene B4 in Ca+2 -ionophore -activated human polymorphonuclear (HPMN) leukocytes. It is filed as functional. The essentials:
as §2

Data set [4] concerns the target T1, Polyunsaturated fatty acid 5-lipoxygenase. Put plainly: Inhibition of oxidation of arachidonic acid by human 5-Lipoxygenase using spectrophotometric assay. It is filed as functional. Summed up:
as §1

In data set [5] the test system is Canis familiaris. Put plainly: Ex Vivo generation of LTB4 by whole blood stimulated with calcium ionophore A-23187 in anesthetized dogs. Type of data set: functional, Canis lupus familiaris. The essentials:
(§3)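 Anesthetized dogs receiving iv infusion (µg/kg/min, dose-ranging). Baseline urinary LTE4 excretion measured over 5-7 h after infusion start; ex vivo LTB4 generation by whole blood stimulated with calcium ionophore A23187. ED50 in µg/kg/min.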

For data set [6], the species on record is Canis familiaris. As to the kind of experiment: Inhibition of urinary LTE4 levels in dogs. It is filed as functional, Canis lupus familiaris, Urine. Summed up:
as §3

Data set [7] is filed under the species Rattus norvegicus. Put plainly: Inhibition of LTB4 levels in rat pleural exudates. Type of data set: functional. The essentials:
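Rat pleurisy: carrageenan injected into the pleural cavity, followed 16-20 h later by ionophore A23187; LTB4 measured in pleural exudate 6 h after oral dosing; ED50 derived.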

The test system of data set [8] is Ovis aries. As to the kind of experiment: Compound was tested for inhibition of Ascaris -induced bronchoconstriction in sheep at 2.5 ug/kg intravenous administration. Type of data set: functional. Summed up: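 Conscious allergic sheep (n = 4) received an iv bolus of 0.2 mg/kg and then a constant iv infusion of 2.5 µg/kg/min before Ascaris antigen challenge. Percent inhibition was scored separately for the early-phase and late-phase bronchoconstriction.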

Data set [9] in a line: Compound was tested for inhibition of Ascaris -induced bronchoconstriction in squirrel monkeys. Type of data set: functional.
Data set [10] has as its system Rattus norvegicus. Put plainly: compound was tested for inhibition of ovalbumin- induced dyspnea in inbred hyperreactive rats at 0.5 mg/kg. It is filed as functional.
Data set [11] is described as follows: Plasma half-life in dogs in the presence of PEG 400/water(3:1). It is filed as ADME, organism-based, Canis lupus familiaris. The settings on record: dog. Summed up: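 Dog PK: free base given iv in PEG-400/water (3:1); plasma levels followed and half-life estimated from the intravenous administration.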
Data set [12] is described as follows: Plasma half-life in rats in the presence of PEG 400/water(3:1). As to conditions: rat. It is filed as ADME, organism-based.
Data set [13] in a line: Maximum concentration of unchanged drug in rat plasma in the period 0-24 hr after dosing. Type of data set: ADME, organism-based. Summed up: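 Rats dosed orally as HCl salt in 0.5% methocel suspension (10 mL/kg); jugular blood drawn before dosing and 0.5, 1, 2, 4, 6, 8, 10, 24 h after. Plasma deproteinized with equal volume acetonitrile; parent drug measured by reverse-phase HPLC peak area against standard curves from spiked rat plasma.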

Data set [14] is described as follows: Bioavailability in rat (Sprague-Dawley) (male). It is filed as ADME, organism-based. The settings on record: in vivo. The essentials:
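Oral dosing as HCl salt in 0.5% methocel suspension at 20 mg/kg (10 mL/kg); iv dosing of free base in PEG-400/water (3:1) at 5 mg/kg into jugular vein. Serial jugular blood to 24 h; plasma protein precipitated with acetonitrile, parent quantified by reverse-phase HPLC against spiked-plasma standards. F = (AUCpo × dose_iv)/(AUCiv × dose_po) × 100, over 0-24 h.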

A value given as a limit tells only on which side of the number the result lay.

For the compound `N#Cc1cc(-c2ccoc2)c2ccc(OCc3ccnc(C4(O)CCOCC4)c3)cc2c1`, the IC50 is 350 nM in data set [1], 250 nM in data set [2] and 5 nM in data set [3].

Take `N#Cc1cc(-c2ccoc2)c2ccc(COc3cccc(C4(O)CC5COC(C4)O5)n3)cc2c1` (stereo not given): the IC50 is 80 nM in data set [4], 67 nM in data set [2] and 3.1 nM in data set [3].

As to `N#Cc1cc(-c2ccoc2)c2ccc(OCc3ccc4ccc(C5(O)CCOCC5)cc4n3)cc2c1`, the IC50 came to 1000 nM in [4] and 44 nM in data set [3].

For the compound `CC(C)(C)Sc1c(CC(C)(C)C(=O)O)n(Cc2ccc(Cl)cc2)c2ccc(OCc3ccc4ccccc4n3)cc12` [QUIFLAPON], the ED50 was determined as 0.5 µg/min/kg in data set [5], 1 µg/min/kg in data set [6] and 0.15 mg/kg in data set [7]. The inhibition in vivo at 0.0025 mg/kg in data set [8] was > 75%. In data set [9], this compound registered an Inhibition of 71%. The compound further yielded an inhibition in vivo at 0.5 mg/kg in [10] of 56%.

`CC(c1cc2ccccc2s1)N(O)C(N)=O` (stereo not given) [ZILEUTON] returned an IC50 in [2] of 2000 nM.

For the compound `N#Cc1cc(-c2ccoc2)c2ccc(OCc3csc(C4(O)CCOCC4)n3)cc2c1`, the figures for the IC50 in data set [4], in data set [2] and in data set [3] were 160 nM, 300 nM and 9 nM, respectively.

As to `N#Cc1cc(-c2ccoc2)c2ccc(OCc3cc(C4(O)CCOCC4)ccn3)cc2c1`, the results for the half-maximal inhibitory concentration (IC50) in data set [4], in [2] and in data set [3] were 70 nM, 50 nM and 3.5 nM, respectively.

As for `N#Cc1cc(-c2ccoc2)c2ccc(OCc3cccc(C4(O)CCOCC4)n3)cc2c1`, the IC50 was found to be 15 nM in data set [1], 30 nM in data set [2] and 0.6 nM in [3].

With `N#Cc1cc(-c2ccoc2)c2ccc(OCc3cccc(C4(O)CC5COC(C4)O5)n3)cc2c1` (stereo not given), the IC50 was determined as 20 nM in data set [4], 42 nM in data set [2] and 1.6 nM in data set [3]. The half-life is 16 h in data set [11] and 5 h in data set [12]. For the same compound, the ED50 was found to be 0.45 µg/min/kg in [5], 0.23 µg/min/kg in [6] and 0.3 mg/kg in data set [7]. In data set [8], this compound yielded an inhibition in vivo at 0.0025 mg/kg of 50%. In [9], this compound showed an Inhibition of 53%. At 0.5 mg/kg the inhibition in vivo in data set [10] was 60%.

`N#Cc1cc(-c2ccoc2)c2ccc(OCc3cccc(C4(O)CCOCC4)c3)cc2c1` displayed a Cmax in data set [13] of 1000 nM. The bioavailability in data set [14] was < 5%.

`N#Cc1cc(-c2ccoc2)c2ccc(OCc3cncc(C4(O)CCOCC4)c3)cc2c1`: the values for the IC50 in data set [4], in [2] and in data set [3] were 100 nM, 100 nM and 10 nM, respectively.
